Experimental data from ChEMBL document CHEMBL1150692, “Isolation and synthesis of a new bioactive ellagic acid derivative from Combretum yunnanensis” (J Nat Prod, 2003).
In brackets after ≈: the same amount, converted by molar mass.

How the values were obtained:
[1] = test system: KB; assay: Cytotoxicity against human KB cells after 3 days by MTT assay; type: functional, cell-based; conditions: 72 h
In short: (§1)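 Incubated with sample at 37 °C for 3 or 4 days; viable cell number then estimated by MTT colorimetric assay.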

[2] = test system: B16; assay: Cytotoxicity against mouse B16 cells after 3 days by MTT assay; type: functional, cell-based; conditions: B16, 72 h; in short: as §1
[3] = test system: Mus musculus; assay: Toxicity in mouse at 100 mg/kg, ip; type: organism-based; set-up: dose 100 mg/kg, route intraperitoneal; conditions: in vivo
[4] = test system: K562; assay: Cytotoxicity against human K562 cells after 3 days by MTT assay; type: functional, cell-based; conditions: K562, 72 h; in short: as §1
[5] = test system: K562; assay: Cytotoxicity against adriamycin-resistant human K562 cells after 3 days by MTT assay; type: functional, cell-based; conditions: K562, 72 h; in short: as §1
[6] = test system: P388; assay: Cytotoxicity against mouse P388 cells after 3 days by MTT assay; type: functional, cell-based; conditions: P388, 72 h; in short: as §1
[7] = test system: HeLa; assay: Cytotoxicity against human HeLa cells after 3 days by MTT assay; type: functional, cell-based; conditions: 72 h; in short: as §1
[8] = target: Protease (Human immunodeficiency virus 1, UniProt Q9YQ12); assay: Inhibition of HIV1 protease
[9] = test system: P388; assay: Cytotoxicity against adriamycin-resistant mouse P388 cells after 3 days by MTT assay; type: functional, cell-based; conditions: P388, 72 h; in short: as §1

Protease, sequence (Q9YQ12 whole entry): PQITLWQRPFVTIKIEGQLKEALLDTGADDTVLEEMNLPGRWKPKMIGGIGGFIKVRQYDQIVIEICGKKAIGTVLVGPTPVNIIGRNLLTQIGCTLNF

| IC50 [8] [µM] | Compound | IC50 [1] [µg/mL] | IC50 [2] [µg/mL] | Activity [3] | IC50 [4] [µg/mL] | IC50 [5] [µg/mL] | IC50 [6] [µg/mL] | IC50 [7] [µg/mL] | IC50 [9] [µg/mL] |
| --- | --- | --- | --- | --- | --- | --- | --- | --- | --- |
| 22.4 | CC(=O)O[C@@H]1[C@@H](O)[C@@H](O)[C@H](Oc2cc3c(=O)oc4c(O)c(O)cc5c(=O)oc(c2O)c3c45)O[C@H]1C | 61 (≈ 124 µM) | 52 (≈ 106 µM) | Non-toxic | 80 (≈ 163 µM) | 56 (≈ 114 µM) | 52 (≈ 106 µM) | 76 (≈ 155 µM) | 19 (≈ 38.7 µM) |
| 10.7 | C[C@@H]1O[C@@H](Oc2cc3c(=O)oc4c(O)c(O)cc5c(=O)oc(c2O)c3c45)[C@H](O)[C@H](O)[C@H]1O [ESCHWEILENOL C] | 98 (≈ 219 µM) | 88 (≈ 196 µM) |  | 82 (≈ 183 µM) | 67 (≈ 149 µM) | 62 (≈ 138 µM) | 86.5 (≈ 193 µM) | 53 (≈ 118 µM) |
